# WT yeast gro inh: growth inhibition of WT yeast, mitochondrial fusion screen; mitochondrial fusion phenotypic screen, WT strain; inhibition, % at 10 µM; hit rate 2.1% among 190,000; AID 1362; in the data active = inhibition above about 58%; tested in S. cerevisiae
# Diaph act CS: counter-screen for diaphorase-based assays: diaphorase activators and chemical reducers; Diaphorase/resazurin coupled assay, resorufin fluorescence, 16 min; active compounds read high; 1 = vehicle wells, 0 = NADH-free wells; activation factor at 20 µM; hit rate 0.005% among 190,000;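 active = diaphorase activity raised at least twofold by the compound at 20 µM; inactive = activation factor below 2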
#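 Material: Clostridium kluyveri diaphorase, purified enzyme; Quantity: enzyme 0.07 U/mL final; Medium: HEPES pH 7.4 buffer with MgCl2 and Tween 20; Dosing: single compound dose of 20 µM, 1% DMSO final; Schedule: 16 min reaction at room temperature; Measured by: red resorufin fluorescence at 544/590 nm excitation/emission.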
# Diaph inh CS: counter-screen for diaphorase-based assays: diaphorase inhibitors and chemical oxidizers; diaphorase resazurin-to-resorufin fluorescence, NADH, 16 min; bacterial (C. kluyveri) enzyme, not human; AID 1217; hit rate 0.69% among 190,000; inhibition, % at 20 µM;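 active = primary screen inhibition at 20 µM above a set limit, cut at about 50% in these data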;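 also: plate controls were DMSO with full reaction for no effect and wells lacking NADH for full effect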
#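 controls = No-NADH positive control and DMSO neutral control | system = Clostridium kluyveri diaphorase enzyme | timing = reaction incubation of 16 min at room temperature | signal = resorufin fluorescence 544/590 nm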
# Cl transport mod: modulates chloride dependent transport by human KCC2; B-score of Tl+ flux slope (higher = more flux/activation; lower = inhibition) at 10 µM; AID 1456; hit rate 2.2% among 190,000; Q9H2X9; KCC2 cells, thallium flux FluoZin-2 fluorescence;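 active = thallium flux slope and its plate-corrected score both differing from the plate sample mean at a set confidence after two filtering rounds, in either direction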;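 also: slope of fluorescence scaled to starting intensity during 10 to 20 s after thallium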
# ROMK mod: modulates human ROMK potassium channel activity; B-score at 10 µM; P48048; hit rate 2% among 130,000; AID 1918; Tet-inducible ROMK, thallium flux fluorescence; actives lie on both sides;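 active = signal ratio slope over the read window, or its plate-corrected B-score, at least 3 SD from the plate mean, either direction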;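 also: B-score of the F/F0 ratio slope over 7 to 12 s after thallium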
# Target sequence (P48048 whole entry, looked up): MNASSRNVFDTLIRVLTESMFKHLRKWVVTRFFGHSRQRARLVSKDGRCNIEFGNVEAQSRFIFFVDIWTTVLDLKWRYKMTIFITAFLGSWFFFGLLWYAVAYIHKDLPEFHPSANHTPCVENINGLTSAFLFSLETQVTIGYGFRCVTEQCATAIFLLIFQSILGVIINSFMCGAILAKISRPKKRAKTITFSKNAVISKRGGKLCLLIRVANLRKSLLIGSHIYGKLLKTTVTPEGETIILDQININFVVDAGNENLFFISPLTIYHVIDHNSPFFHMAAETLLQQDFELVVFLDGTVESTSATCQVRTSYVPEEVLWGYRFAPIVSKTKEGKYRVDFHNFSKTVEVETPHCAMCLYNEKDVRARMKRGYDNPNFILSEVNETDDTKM
# Lmaj promast: Leishmania major promastigote growth inhibition | hit rate 9% among 200,000 | AID 1063 | inhibition, % at 10 µM | Leishmania major promastigotes, resazurin fluorescence viability; in the data active = inhibition above about 50%;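 also: promastigotes grown with compound for 44 hours at 28 °C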
# Lmaj promast 1uM: blocks Leishmania major promastigote growth at 1 uM, repeat screen | L. major promastigote growth, resazurin fluorescence, 48 h | hit rate 13% among 1,100 | shares compounds with Lmaj promast | inhibition, % at 1 µM;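 active = inhibition above about 50% in both repeat tests, limit read from the data; inconclusive = one repeat under the set limit, the other over it; inactive = both repeats under the set limit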
# Starred values were filed as active, the others as inactive; u = inconclusive; x = no result shown. An excerpt weighted towards active compounds, which were near 12% of everything screened.
SMILES,WT yeast gro inh,Diaph act CS,Diaph inh CS,Cl transport mod,ROMK mod,Lmaj promast,Lmaj promast 1uM
CCOC(=O)Nc1ccc2c(c1)N(C(=O)N1CCN(C)CC1)c1ccccc1S2,52,0.9,14,x,-2,84*,10
COc1ccc(-c2nc(CSCC(=O)NCCC3=CCCCC3)c(C)o2)cc1OC,5,0.9,13,x,x,10,x
C=CCSc1nnc2c(n1)[nH]c1c(C)cccc12,25,0.7,29,x,x,61*,11
O=c1sc(Nc2ccccc2)nc2ccsc12,5,1,4,x,-0.46,100*,-16
OC1(c2ccc(F)cc2)CCN(Cc2ccccc2)C1 (centres undefined),14,1,5,-0.11,-0.51,88*,4
CCOCC(=O)Nc1ccccc1C(=O)N1CCOCC1,9,1,-2,0.21,-1.4,-9,x
COC(=O)c1cc2c(ccn2-c2ccc(F)cc2)n1CC(=O)C(C)(C)C,5,0.9,11,0.4,-0.24,-3,x
CCOC(=O)Cc1sc(N)nc1C,0,1,2,-0.017,-0.0016,-3,x
Cc1cc(C)c(NC(=O)CN2CCN(C)CC2)c(C)c1,2,0.8,15,0.5,x,-10,x
Cc1ccc(-c2cc(-c3cccc(F)c3)n[nH]2)c(O)c1,56,0.8,15,-0.14,x,24,x
Cn1cccc1C1Nc2ccccc2NC2=C1C(=O)CC(C)(C)C2 (centres undefined),-3,0.8,19,-0.0056,0.88,91*,-10
Cc1cc(C)c(C(CC(=O)c2cccs2)C(C#N)C#N)c(C)c1 (centres undefined),-4,0.8,18,-0.071,0.11,92*,-9
COc1ccccc1-n1c(SCC(=O)N2CCCCC2)nnc1-c1ccccc1O,-15,0.8,16,-0.25,x,11,x
CC(C)(C)c1cc(C(C)(C)C)cc(S(=O)(=O)CCc2ccccn2)c1,16,0.8,16,-1.4,x,60*,0
O=C(Cn1cnc([N+](=O)[O-])c1)Nc1cc(Oc2ccc(Cl)cc2Cl)cc([N+](=O)[O-])c1,-12,0.8,24,0.13,-0.056,100*,62*
O=C(c1cccc(Cl)c1)N1CCC(c2nc3ccccc3[nH]2)CC1,-16,1.1,-9,0.47,0.13,4,x
CCN(C(=O)CSc1nnc(Cc2cccc3ccccc23)n1N)C1CCS(=O)(=O)C1 (centres undefined),34,1,2,-0.59,x,0,x
NS(=O)(=O)c1ccc(O)c(NC(=O)c2ccc([N+](=O)[O-])o2)c1,x,x,x,1.2,x,x,x
C#CCCOC(=O)N1C2=NC(C(=O)OC)=C(C(=O)OC)[C@@H]3N(CC=C)c4ccccc4[C@]23C[C@H]1C(=O)OC,x,x,x,-1.3,x,x,x
O=C(CCCO)c1ccc2c(c1)OCCO2,15,0.9,8,0.092,0.8,-1,x
CCN(CC)C(=O)Cn1cc(C(=O)C(=O)NCCCn2ccnc2)c2ccccc21,-14,1,2,1.3,x,-4,x
CCCc1nc(SCC(=O)Nc2ccccc2)c2c(=O)n(C)c(=O)n(C)c2n1,0,0.9,12,x,x,-7,x
c1cncc(C2Nc3ccccc3-c3nc4ccccc4n32)c1 (centres undefined),18,0.9,14,x,1,86*,u
COc1ccccc1N(C)S(=O)(=O)c1ccc(C(=O)OCC(=O)NCC(F)(F)F)cc1,-1,0.9,8,-0.33,0.087,-10,x
CCN(CC)S(=O)(=O)N1CCN(S(=O)(=O)N2CCOCC2)CC1,-10,1,-2,0.32,0.46,-6,x
SMILES,WT yeast gro inh,Diaph act CS,Diaph inh CS,Cl transport mod,ROMK mod,Lmaj promast,Lmaj promast 1uM
Cc1c(Cl)cccc1N/C(SCC(=O)N1CCCCCC1)=C(/C#N)c1nc2ccccc2s1,-18,0.9,13,-0.31,-0.16,100*,19
COC(=O)c1sc2ccccc2c1NC(=O)c1ccc(S(=O)(=O)N2CCCC(C)C2)cc1 (centres undefined),-1,0.9,14,-0.99,x,8,x
[O-][N+]1=c2ccc(Nc3ccccc3)cc2=NC12CCCCC2,7,0.3,72*,-0.73,-1.6,100*,66*
CCN1CCCC(OC(=O)c2cc(-c3ccccc3Cl)nc3ccccc23)C1 (centres undefined),15,0.8,17,-1.1,1.6,78*,19
Cc1cccc(Nc2c([N+](=O)[O-])c(=O)oc3ccccc23)c1,x,x,x,-1.6,x,x,x
CN=C1SC(CC(=O)Nc2ccccc2F)C(=O)N1C (centres undefined),0,0.9,8,0.61,x,-7,x
CN(C)CCCN1c2ccccc2CCc2ccc(Cl)cc21,62*,0.9,10,1.1,x,99*,20
COc1cc2c(cc1NC(=S)NC(=O)c1c(OC)cccc1OC)oc1ccccc12,3,0.9,14,-0.79,x,88*,46
O=[N+]([O-])c1ccc(O)c2ncccc12,70,0.7,30,2.4,x,96*,2
Cc1ccc(-c2cc[n+](Cc3ccccc3)cc2)cc1,10,1,1,0.57,0.044,92*,3
Cc1cccc(COCC(CC(C)C)N2CCN(C(=O)c3ccc(C(C)(C)C)cc3)CCC2=O)c1 (centres undefined),84*,1,5,0.036,-3,58*,-8
Fc1ccccc1Sc1ccccc1CNC1=NCCN1,80*,1.1,-11,0.31,-0.79,99*,5
CN1C2C=C3C(C#N)=C(N)C(C#N)(C#N)[C@@H](c4cccs4)C3C1CC2 (some centres undefined),8,0.8,23,0.0014,-1.2,22,x
CC(=O)Nc1ccc(C(=O)N/N=C/c2cc(Br)cc(Br)c2O)cc1,-3,1,-2,0.46,1.3,25,x
Cc1cc(N2C(=O)CC(N3CCN(C(c4ccccc4)c4ccccc4)CC3)C2=O)no1 (centres undefined),16,0.9,12,-0.028,1.7,-5,x
O=P(CCCCCCCCCP(=O)(c1ccccc1)c1ccccc1)(c1ccccc1)c1ccccc1,16,0.9,7,-3*,-4.7*,93*,-5
Cc1noc(C)c1C(c1ccccc1)S(=O)(=O)c1ccccc1 (centres undefined),3,0.9,6,-0.52,x,85*,-16
CCCCN(C(=O)c1ccc(Cl)cc1)C1CC2CCC(C1)N2C (centres undefined),10,0.9,5,0.42,x,-1,x
Cc1ccc(-n2cccc2C(=S)N=P(N(C)C)(N(C)C)N(C)C)cc1,65*,0.8,22,-0.25,x,57*,-6
O=C1COc2ccc(C(=O)c3ccccc3C(=O)O)cc2N1,-7,0.9,10,-3.3,-1,-3,x
Cc1ccc(/C=C(\C#N)c2nn(-c3ccccc3)c(N)c2C#N)cc1,-3,0.8,18,-0.54,0.43,65*,-6

# Screening data from PubChem BioAssay.
